Laboratory results published in ChEMBL document CHEMBL1250448, “Inhibitor hijacking of Akt activation” (Nat Chem Biol, 2009).

Key:
[1] = biological target: Vascular endothelial growth factor receptor 3 (Homo sapiens) (UniProt P35916); assay: Inhibition of FLT4 at 1 uM in presence of 10 uM ATP by Select Screen kinase assay relative to untreated control
Outline: (§1)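 Single-concentration profiling at 1 μM against a panel of 220 purified kinases, run as an outsourced SelectScreen kinase profiling service. Activity is expressed as percent inhibition.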

[2] = biological target: Tyrosine-protein kinase CSK (Homo sapiens) (UniProt P41240); assay: Inhibition of CSK at 1 uM in presence of 10 uM ATP by Select Screen kinase assay relative to untreated control
Outline: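 Single-point screen at 1 μM against a panel of 220 purified kinases, run by Invitrogen staff as a SelectScreen profiling service. Read-out is percent inhibition of kinase activity.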

[3] = biological target: T1, Protein kinase C iota type (Homo sapiens) (UniProt P41743); assay: Inhibition of PRKCI at 1 uM in presence of 10 uM ATP by Select Screen kinase assay relative to untreated control
T1 sequence (whole entry): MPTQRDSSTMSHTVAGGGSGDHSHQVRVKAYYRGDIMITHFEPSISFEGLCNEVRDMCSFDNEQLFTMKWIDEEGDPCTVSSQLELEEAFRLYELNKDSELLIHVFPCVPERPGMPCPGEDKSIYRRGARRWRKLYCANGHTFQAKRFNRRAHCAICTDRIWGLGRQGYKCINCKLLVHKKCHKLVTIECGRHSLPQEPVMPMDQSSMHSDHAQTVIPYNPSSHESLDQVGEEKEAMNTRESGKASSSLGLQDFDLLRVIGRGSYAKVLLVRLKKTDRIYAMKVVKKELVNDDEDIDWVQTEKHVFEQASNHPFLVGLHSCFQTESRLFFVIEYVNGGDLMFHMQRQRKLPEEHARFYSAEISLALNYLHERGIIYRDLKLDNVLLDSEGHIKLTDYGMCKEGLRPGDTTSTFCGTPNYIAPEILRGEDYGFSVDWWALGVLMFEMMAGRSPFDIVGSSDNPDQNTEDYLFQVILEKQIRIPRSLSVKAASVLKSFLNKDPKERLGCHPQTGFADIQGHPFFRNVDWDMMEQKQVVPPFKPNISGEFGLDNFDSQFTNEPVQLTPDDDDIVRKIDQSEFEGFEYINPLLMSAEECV
Outline: (§2)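 Commercial SelectScreen profiling panel of 220 purified kinases. Each kinase was tested at a single inhibitor concentration of 1 μM, and activity was expressed as percent inhibition.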

[4] = biological target: Proto-oncogene tyrosine-protein kinase Src (Homo sapiens) (UniProt P12931); assay: Inhibition of SRC at 1 uM in presence of 10 uM ATP by Select Screen kinase assay relative to untreated control; outline: as §2
[5] = biological target: T2, Testis-specific serine/threonine-protein kinase 1 (Homo sapiens) (UniProt Q9BXA7); assay: Inhibition of STK22D at 1 uM in presence of 10 uM ATP by Select Screen kinase assay relative to untreated control; outline: as §2
T2 sequence (whole entry): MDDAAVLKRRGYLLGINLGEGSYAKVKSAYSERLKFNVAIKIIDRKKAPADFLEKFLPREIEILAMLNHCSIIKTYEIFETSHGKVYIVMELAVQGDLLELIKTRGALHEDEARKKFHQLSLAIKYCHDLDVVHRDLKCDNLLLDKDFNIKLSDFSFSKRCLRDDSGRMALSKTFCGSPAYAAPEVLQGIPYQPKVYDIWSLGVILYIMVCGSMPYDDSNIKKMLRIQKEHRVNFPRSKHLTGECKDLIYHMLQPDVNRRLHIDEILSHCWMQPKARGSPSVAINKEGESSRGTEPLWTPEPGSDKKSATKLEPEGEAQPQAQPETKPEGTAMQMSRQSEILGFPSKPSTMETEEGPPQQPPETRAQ

[6] = biological target: Aurora kinase C (Homo sapiens) (UniProt Q9UQB9); assay: Inhibition of AURKC at 1 uM in presence of 10 uM ATP by Select Screen kinase assay relative to untreated control
[7] = biological target: T3, Homeodomain-interacting protein kinase 4 (Homo sapiens) (UniProt Q8NE63); assay: Inhibition of HIPK4 at 1 uM in presence of 10 uM ATP by Select Screen kinase assay relative to untreated control; outline: as §1
T3 sequence (whole entry): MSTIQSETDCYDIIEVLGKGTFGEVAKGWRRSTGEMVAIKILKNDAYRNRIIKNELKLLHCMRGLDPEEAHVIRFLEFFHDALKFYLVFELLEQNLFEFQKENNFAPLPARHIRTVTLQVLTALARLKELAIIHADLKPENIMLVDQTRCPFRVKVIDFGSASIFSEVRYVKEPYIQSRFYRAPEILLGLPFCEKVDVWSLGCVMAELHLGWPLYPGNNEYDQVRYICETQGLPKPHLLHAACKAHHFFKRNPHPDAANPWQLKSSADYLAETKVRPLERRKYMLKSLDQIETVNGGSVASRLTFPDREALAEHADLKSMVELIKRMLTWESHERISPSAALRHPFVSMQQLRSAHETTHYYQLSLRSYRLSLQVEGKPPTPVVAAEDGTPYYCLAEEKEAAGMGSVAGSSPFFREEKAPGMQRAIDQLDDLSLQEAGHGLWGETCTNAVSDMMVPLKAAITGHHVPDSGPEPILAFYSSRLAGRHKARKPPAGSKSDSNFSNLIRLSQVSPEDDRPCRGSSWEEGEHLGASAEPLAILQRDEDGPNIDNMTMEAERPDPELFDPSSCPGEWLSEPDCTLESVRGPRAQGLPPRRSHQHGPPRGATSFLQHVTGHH

[8] = biological target: Mitogen-activated protein kinase 1 (Homo sapiens) (UniProt P28482); assay: Inhibition of MAPK1 at 1 uM in presence of 10 uM ATP by Select Screen kinase assay relative to untreated control; outline: as §1
Mitogen-activated protein kinase 1 (Homo sapiens), sequence (P28482 whole entry): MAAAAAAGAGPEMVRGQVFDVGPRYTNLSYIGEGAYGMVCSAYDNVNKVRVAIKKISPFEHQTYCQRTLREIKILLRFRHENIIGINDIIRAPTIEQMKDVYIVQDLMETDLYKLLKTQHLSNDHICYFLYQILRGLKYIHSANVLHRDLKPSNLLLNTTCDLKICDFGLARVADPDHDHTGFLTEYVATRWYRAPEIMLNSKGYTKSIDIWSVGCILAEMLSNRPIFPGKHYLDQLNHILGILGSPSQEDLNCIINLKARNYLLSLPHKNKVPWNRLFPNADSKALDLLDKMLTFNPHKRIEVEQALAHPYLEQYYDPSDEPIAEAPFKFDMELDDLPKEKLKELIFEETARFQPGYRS

Tyrosine-protein kinase CSK (Homo sapiens), sequence (P41240 2-450 limits assumed): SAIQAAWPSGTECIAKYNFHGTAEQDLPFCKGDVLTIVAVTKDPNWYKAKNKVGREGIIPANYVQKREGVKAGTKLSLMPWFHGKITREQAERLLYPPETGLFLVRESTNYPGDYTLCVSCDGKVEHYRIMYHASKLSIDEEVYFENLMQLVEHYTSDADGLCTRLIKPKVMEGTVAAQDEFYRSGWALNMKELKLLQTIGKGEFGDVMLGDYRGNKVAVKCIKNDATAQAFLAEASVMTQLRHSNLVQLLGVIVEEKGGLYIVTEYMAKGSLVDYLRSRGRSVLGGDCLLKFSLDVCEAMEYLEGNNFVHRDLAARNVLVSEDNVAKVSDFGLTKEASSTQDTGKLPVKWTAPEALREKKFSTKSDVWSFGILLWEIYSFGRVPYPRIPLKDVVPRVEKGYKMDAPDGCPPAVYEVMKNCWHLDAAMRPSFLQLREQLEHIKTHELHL
Aurora kinase C (Homo sapiens), sequence (Q9UQB9 whole entry, looked up): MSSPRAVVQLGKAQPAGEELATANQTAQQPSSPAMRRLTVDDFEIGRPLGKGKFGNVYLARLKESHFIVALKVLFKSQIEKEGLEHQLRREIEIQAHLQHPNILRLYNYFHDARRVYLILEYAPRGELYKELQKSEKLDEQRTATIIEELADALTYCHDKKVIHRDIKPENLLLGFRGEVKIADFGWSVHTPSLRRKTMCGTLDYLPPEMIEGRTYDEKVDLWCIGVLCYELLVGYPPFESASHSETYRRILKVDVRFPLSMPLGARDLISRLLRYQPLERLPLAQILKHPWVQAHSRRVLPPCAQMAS
Vascular endothelial growth factor receptor 3 (Homo sapiens), sequence (P35916 whole entry): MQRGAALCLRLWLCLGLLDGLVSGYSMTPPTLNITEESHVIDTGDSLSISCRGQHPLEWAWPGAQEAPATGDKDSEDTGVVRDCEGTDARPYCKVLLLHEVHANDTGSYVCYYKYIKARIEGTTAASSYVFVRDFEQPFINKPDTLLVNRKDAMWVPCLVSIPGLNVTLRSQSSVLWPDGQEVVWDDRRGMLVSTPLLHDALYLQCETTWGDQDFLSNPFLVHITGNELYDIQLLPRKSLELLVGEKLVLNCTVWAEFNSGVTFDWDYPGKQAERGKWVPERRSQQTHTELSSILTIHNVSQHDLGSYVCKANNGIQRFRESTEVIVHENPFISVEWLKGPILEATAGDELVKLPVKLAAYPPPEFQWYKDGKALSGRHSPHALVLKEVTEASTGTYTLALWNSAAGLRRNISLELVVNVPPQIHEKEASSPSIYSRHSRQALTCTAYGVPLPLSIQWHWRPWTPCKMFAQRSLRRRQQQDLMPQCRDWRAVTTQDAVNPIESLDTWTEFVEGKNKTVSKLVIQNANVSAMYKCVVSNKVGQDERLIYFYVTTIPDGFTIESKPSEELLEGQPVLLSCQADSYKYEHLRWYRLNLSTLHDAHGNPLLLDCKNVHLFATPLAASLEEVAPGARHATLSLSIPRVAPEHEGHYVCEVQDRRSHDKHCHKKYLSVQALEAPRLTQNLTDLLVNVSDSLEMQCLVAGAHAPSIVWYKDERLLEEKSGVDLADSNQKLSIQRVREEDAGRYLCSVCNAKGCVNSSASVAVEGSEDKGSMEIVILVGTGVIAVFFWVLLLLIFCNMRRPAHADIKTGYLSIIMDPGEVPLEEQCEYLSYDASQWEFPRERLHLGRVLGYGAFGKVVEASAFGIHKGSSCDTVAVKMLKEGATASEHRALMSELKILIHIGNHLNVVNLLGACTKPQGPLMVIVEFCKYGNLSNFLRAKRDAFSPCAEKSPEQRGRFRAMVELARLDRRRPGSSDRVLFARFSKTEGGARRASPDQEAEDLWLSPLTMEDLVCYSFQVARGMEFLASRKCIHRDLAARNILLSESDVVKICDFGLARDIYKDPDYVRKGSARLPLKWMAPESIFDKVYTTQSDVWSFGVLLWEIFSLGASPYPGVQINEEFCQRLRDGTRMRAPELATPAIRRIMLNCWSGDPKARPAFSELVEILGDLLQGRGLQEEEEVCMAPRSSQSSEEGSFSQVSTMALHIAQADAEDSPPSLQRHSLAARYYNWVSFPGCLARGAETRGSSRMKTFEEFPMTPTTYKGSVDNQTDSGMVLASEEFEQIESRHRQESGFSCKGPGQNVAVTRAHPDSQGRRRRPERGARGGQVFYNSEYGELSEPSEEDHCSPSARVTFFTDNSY
Proto-oncogene tyrosine-protein kinase Src (Homo sapiens), sequence (P12931 2-536 limits assumed): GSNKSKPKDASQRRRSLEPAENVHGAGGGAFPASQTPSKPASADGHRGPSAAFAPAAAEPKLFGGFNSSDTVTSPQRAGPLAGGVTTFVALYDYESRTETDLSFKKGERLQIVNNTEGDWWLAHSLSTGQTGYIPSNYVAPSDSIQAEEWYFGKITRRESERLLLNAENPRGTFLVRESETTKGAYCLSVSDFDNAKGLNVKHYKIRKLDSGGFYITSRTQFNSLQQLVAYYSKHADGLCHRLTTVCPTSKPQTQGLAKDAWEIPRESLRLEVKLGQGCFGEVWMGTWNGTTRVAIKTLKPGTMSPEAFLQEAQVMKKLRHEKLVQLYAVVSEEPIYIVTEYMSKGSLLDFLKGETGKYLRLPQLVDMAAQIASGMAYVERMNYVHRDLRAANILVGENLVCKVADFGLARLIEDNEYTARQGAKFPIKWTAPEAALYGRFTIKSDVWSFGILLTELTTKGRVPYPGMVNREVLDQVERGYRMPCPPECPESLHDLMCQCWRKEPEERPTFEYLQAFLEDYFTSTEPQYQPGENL

| SMILES | inhibition [1] [%] | inhibition [2] [%] | inhibition [3] [%] | inhibition [4] [%] | inhibition [5] [%] | inhibition [6] [%] | inhibition [7] [%] | inhibition [8] [%] |
| --- | --- | --- | --- | --- | --- | --- | --- | --- |
| Cc1n[nH]c2ccc(-c3cncc(OC[C@@H](N)Cc4c[nH]c5ccccc45)c3)cc12 | 1 | -1 | 10 | 11 | 71 | 17 | 75 | 61 |
| O=C(NCCCNc1nc(Nc2cccc(NC(=O)N3CCCC3)c2)ncc1I)c1cccs1 | 70 | 5 | 21 | 27 | 69 | 96 | 48 | 52 |
| COc1ccccc1N1CCN(c2ncnc3[nH]nc(Br)c23)CC1 | 45 | 3 | 13 | 10 | 21 | 16 | 18 | 11 |
